# Active and inactive are the calls of the source.
# Tests used:
# [1] = biological target: T1, Vascular endothelial growth factor receptor 2 (Homo sapiens, UniProt P35968); test: Inhibition of VEGFR2 assessed as [33Pi] incorporation by microplate scintillation counting in presence of 1 uM ATP
# Summary of the method: (§1)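 Substrates: Poly(Glu,Tyr)4:1 for VEGFR2; Poly(Glu,Tyr) or Poly(Ala,Glu,Lys,Tyr) for INS-R; RBER-CHKtide or casein for PLK1. Incubated 30 °C, 80 min, stopped with 2% H3PO4. Singlicate; activity referenced to no-enzyme and no-inhibitor controls.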
# [2] = biological target: T2, Serine/threonine-protein kinase PLK1 (Homo sapiens, UniProt P53350); test: Inhibition of PLK1 assessed as [33Pi] incorporation by microplate scintillation counting in presence of 1 uM ATP
# Insulin receptor [3] = biological target: T3, Insulin receptor (Homo sapiens, UniProt P06213); test: Inhibition of INSR assessed as [33Pi] incorporation by microplate scintillation counting in presence of 1 uM ATP; summary of the method: as §1
# NCI60 = test: Antiproliferative activity against human NCI60 cells at 10 uM after 48 hrs by sulforhodamine B assay; assay type: functional, cell-based
# Summary of the method: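 NCI 60-cell-line prescreen with compound given once at 10 μM. Cells grown in RPMI 1640 with 5% FBS and 2 mM L-glutamine, plated 24 h before dosing, then exposed 48 h at 37 °C. Fixed with cold TCA, stained with SRB, absorbance read at 515 nm, and percent growth taken relative to time-zero and control wells.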
# [4] = biological target: T1, Vascular endothelial growth factor receptor 2; settings: HUE, 10 uM
# [5] = biological target: T1, Vascular endothelial growth factor receptor 2; test: Inhibition of VEGFR2 assessed as [33Pi] incorporation at 10 uM by microplate scintillation counting in presence of 1 uM ATP; summary of the method: as §1
# [6] = biological target: T2, Serine/threonine-protein kinase PLK1; test: Inhibition of PLK1 assessed as [33Pi] incorporation at 10 uM by microplate scintillation counting in presence of 1 uM ATP; summary of the method: as §1
# Insulin receptor [7] = biological target: T3, Insulin receptor; test: Inhibition of INSR assessed as [33Pi] incorporation at 10 uM by microplate scintillation counting in presence of 1 uM ATP; summary of the method: as §1
# [8] = biological target: T1, Vascular endothelial growth factor receptor 2; test: Inhibition of VEGFR2 in HUE cells assessed as inhibition of VEGF-induced autophosphorylation treated for 90 mins before VEGF challenge by ELISA; assay type: cell-based
# HUVEC = test: Inhibition of angiogenesis in HUVEC assessed as inhibition of VEGF-induced sprout growth from cellular spheroids after 24 hrs; assay type: functional, cell-based; settings: Homo sapiens
# Summary of the method: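 Spheroids of 500 primary HUVEC formed overnight in hanging drops, then embedded in collagen gel. Compound added with VEGF-A at 25 ng/mL final, incubated 37 °C for 24 h, then fixed in 4% paraformaldehyde. Cumulative sprout length measured by image analysis; the mean of 10 random spheroids counts as one data point. IC50 from curve fitting.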
# IGROV-1 = test: Growth inhibition of human IGROV1 cells after 48 hrs by sulforhodamine B assay; assay type: functional; settings: IGROV-1, 48 h
# Summary of the method: (§2)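 NCI SRB assay with five drug concentrations, top concentration 100 μM, 48 h exposure at 37 °C in RPMI 1640/5% FBS. GI50 is the concentration giving [(Ti−Tz)/(C−Tz)]×100 = 50. Values are means of two independent runs on different dates, each run in duplicate.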
# CAKI-1 = test: Growth inhibition of human Caki1 cells after 48 hrs by sulforhodamine B assay; assay type: functional; settings: CAKI-1, 48 h; summary of the method: as §2
# UACC-257 = test: Growth inhibition of human UACC257 cells after 48 hrs by sulforhodamine B assay; assay type: functional; settings: UACC-257, 48 h; summary of the method: as §2
# T1 sequence (P35968 whole entry): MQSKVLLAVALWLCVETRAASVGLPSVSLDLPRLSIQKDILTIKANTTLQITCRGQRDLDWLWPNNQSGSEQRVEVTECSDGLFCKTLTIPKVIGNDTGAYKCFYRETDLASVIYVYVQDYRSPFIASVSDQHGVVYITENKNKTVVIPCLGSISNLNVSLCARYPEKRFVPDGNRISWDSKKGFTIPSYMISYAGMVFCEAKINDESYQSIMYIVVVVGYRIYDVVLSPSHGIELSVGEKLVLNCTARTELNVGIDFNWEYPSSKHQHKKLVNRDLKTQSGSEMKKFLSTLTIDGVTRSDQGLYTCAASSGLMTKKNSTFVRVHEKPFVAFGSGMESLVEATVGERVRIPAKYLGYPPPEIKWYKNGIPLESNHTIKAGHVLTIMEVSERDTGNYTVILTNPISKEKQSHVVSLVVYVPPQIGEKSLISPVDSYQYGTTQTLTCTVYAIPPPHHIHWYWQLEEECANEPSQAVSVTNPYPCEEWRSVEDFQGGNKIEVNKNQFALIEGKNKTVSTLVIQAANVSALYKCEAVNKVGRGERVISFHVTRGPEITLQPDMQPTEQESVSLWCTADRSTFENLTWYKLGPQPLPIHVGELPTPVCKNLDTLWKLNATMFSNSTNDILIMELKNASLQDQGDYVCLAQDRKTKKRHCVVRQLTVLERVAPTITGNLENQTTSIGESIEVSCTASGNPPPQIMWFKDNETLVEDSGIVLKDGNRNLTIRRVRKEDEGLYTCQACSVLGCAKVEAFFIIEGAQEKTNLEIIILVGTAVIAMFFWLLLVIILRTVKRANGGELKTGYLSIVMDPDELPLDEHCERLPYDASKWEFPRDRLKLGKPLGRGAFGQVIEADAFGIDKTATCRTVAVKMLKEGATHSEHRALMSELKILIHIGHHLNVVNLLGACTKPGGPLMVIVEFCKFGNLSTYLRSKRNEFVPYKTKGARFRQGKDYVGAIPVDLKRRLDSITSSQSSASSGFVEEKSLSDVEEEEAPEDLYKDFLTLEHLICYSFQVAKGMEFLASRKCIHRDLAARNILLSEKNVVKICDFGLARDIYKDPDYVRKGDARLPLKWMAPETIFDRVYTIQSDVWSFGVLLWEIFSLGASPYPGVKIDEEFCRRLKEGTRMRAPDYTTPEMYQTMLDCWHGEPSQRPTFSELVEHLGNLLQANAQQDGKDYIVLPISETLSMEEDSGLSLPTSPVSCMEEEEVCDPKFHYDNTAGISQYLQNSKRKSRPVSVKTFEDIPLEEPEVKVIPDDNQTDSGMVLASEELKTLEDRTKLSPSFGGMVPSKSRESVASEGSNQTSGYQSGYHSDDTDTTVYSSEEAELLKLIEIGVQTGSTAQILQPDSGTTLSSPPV
# T3 sequence (P06213 28-758 limits assumed): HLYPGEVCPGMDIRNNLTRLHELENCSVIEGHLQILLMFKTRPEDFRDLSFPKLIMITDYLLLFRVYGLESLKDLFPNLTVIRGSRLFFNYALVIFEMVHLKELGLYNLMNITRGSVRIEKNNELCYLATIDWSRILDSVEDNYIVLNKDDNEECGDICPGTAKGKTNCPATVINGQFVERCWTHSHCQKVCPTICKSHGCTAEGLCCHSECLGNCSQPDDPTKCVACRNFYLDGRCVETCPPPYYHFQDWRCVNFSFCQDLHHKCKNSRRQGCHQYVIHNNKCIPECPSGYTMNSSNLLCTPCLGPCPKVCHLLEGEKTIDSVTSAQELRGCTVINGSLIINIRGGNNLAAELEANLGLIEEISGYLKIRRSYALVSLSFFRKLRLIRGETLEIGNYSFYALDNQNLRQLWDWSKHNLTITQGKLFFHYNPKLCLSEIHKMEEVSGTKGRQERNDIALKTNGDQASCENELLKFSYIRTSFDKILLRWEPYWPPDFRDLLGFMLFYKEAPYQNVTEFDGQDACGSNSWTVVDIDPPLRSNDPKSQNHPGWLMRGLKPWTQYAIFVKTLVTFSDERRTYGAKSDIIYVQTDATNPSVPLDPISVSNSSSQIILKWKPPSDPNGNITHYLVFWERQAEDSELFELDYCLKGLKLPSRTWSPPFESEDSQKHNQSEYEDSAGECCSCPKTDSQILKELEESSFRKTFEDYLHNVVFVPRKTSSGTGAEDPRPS
# T3 sequence (P06213 763-1382 limits assumed): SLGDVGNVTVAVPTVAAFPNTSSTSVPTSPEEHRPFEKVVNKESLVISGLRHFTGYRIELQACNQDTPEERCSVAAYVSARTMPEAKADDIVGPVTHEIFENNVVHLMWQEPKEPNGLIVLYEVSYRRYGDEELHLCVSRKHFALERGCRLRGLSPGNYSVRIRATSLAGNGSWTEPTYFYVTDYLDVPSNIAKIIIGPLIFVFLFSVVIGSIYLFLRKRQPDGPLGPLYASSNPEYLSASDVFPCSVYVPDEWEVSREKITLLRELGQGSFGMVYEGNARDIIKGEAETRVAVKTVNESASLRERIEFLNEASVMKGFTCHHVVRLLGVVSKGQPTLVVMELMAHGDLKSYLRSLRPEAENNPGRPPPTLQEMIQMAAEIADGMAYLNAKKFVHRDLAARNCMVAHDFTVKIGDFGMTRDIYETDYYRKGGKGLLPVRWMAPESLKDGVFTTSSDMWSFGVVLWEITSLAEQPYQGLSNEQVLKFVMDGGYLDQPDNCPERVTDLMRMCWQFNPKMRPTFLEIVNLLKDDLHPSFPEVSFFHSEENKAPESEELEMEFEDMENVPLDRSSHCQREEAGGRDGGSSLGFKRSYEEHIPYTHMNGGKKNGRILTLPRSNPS
# T2 sequence (P53350 whole entry): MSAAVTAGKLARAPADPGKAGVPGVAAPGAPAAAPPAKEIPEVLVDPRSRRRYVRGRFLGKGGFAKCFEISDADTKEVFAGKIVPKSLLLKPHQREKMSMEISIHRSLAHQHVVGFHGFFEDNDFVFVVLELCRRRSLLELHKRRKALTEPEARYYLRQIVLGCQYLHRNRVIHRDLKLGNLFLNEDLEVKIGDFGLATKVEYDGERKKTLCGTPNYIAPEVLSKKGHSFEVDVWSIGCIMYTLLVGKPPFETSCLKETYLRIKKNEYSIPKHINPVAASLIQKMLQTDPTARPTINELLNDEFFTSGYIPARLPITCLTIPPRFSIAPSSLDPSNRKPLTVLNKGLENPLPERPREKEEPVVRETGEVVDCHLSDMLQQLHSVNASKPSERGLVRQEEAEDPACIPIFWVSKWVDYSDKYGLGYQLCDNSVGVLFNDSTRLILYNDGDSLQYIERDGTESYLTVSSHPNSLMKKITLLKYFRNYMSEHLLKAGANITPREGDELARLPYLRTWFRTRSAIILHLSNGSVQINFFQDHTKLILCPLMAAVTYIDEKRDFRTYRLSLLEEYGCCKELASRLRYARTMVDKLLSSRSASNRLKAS
IC50 [1] [nM],IC50 [2] [nM],IC50 (Insulin receptor [3]) [nM],inhibition [4],inhibition [5] [%],inhibition [6] [%],inhibition (Insulin receptor [7]) [%],IC50 [8] [nM],Structure (SMILES),Activity (NCI60),IC50 (HUVEC) [nM],GI50 (IGROV-1) [nM],GI50 (CAKI-1) [nM],GI50 (UACC-257) [nM]
87,1400,> 100000,inactive,–,–,–,–,O=C1Cc2cnc(Nc3ccc(O)c(Cl)c3)nc2-c2cnccc2N1,Active,–,–,–,–
–,–,–,–,< 30,< 30,< 30,–,O=C1Cc2cnc3ncnn3c2-c2ccccc2N1,Active,–,–,–,–
52,7300,> 100000,–,–,–,–,290,CCOc1ccc(Nc2ncc3c(n2)-c2ccc(OC)cc2NC(=O)C3)cc1,Active,1100,230,390,55000
